Screening results as filed in PubChem BioAssay.
WT yeast gro inh: growth inhibition of WT yeast, mitochondrial fusion screen | AID 1362 | 190,000 tested, 2.1% active | inhibition, % at 10 µM | mitochondrial fusion phenotypic screen, WT strain; in the data active = inhibition above about 58%; tested in S. cerevisiae
Yeast growth inh: yeast BB579 growth reduction in restrictive medium; 140,000 tested, 0.51% active; inhibition, % at 10 µM; S. cerevisiae BB579 growth, OD615, 48 h; AID 804;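 active = inhibition above a set limit, 3 SD over the mean compound inhibition, cut at about 44% in these data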
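Material: Saccharomyces cerevisiae DeaD strain BB579, replicative lifespan model yeast; buffer or medium: CSMM-D restrictive synthetic medium containing dextrose (glucose); compound: 10 µM single dose, DMSO 0.25%; timing: 48 h compound exposure at 30 °C after 4 h preincubation; signal: turbidity as optical density at 615 nm; benchmarks: positive control amphotericin B 10 µg/mL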
Yeast lifespan up: extends the lifespan of yeast; inhibition of the nicotinamide effect, % at 10 µM; 130,000 tested, 0.68% active; S. cerevisiae growth with nicotinamide, OD615; deaD strain in restrictive glucose medium;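 active = inhibition above a set limit, placed 3 SD over the median of all compounds, cut at about 26% in these data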;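 also: 0% = nicotinamide-treated wells and 100% = cells grown without nicotinamide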
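Buffer or medium: CSMM-D glucose medium, restrictive; test system: modified budding yeast, DeaD strain; compound: single dose 10 µM compound, 0.25% DMSO; schedule: culture preincubation 4 h, compound exposure 48 h, both 30 °C; detection: optical density (absorbance) at 615 nm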
RAM network inh: inhibitors of the yeast RAM network; S. cerevisiae dse1pr::URA3 reporter, 5-FOA growth OD615, 2 d; analog-sensitive cbk1-as2 kinase mutant strain; AID 868; 190,000 tested, 1.8% active; inhibition, % at 50 µM;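 active = inhibition above a set limit, 3 SD over mean compound inhibition, cut at about 8.4% in these data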;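 also: 0% = DMSO-only wells with no growth and 100% = 10 µM 1-NA-PP1 full growth; inhibition rescues growth on 5-FOA so higher OD means more RAM inhibition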
RAM efflux-def: RAM network inhibitors in efflux-deficient yeast | shares compounds with RAM network inh | S. cerevisiae efflux-deficient reporter strain, 5-FOA growth OD615, 2 days | max inhibition, % | 1,200 tested, under 10 active; call rule not given here;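 also: plate controls were vehicle for no effect and reference inhibitor for full effect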
* marks the source's active call; other numbers are inactive results; . = not tested or not shown. Rows were chosen to be rich in hits. Some 4.3% of all compounds tested hit in one or more screens of this group.

SMILES | WT yeast gro inh | Yeast growth inh | Yeast lifespan up | RAM network inh | RAM efflux-def
CC(C)COc1ccc(/C=C2/Sc3ccccc3C2=O)cc1 | 14 | -60 | 1 | 21* | 7
Cc1c(C)n(C(=O)CN2CCN(c3ccccc3)CC2)c2ccccc12 | -11 | -20 | -6 | 0 | .
COc1ccc(-c2ccc(-c3noc(-c4ccccc4C)n3)c(OC)n2)cc1 | 2 | -58 | -5 | 16* | 4
COc1ccc(OCC(=O)NNC(=O)c2cccc(S(=O)(=O)N(C)C)c2)cc1 | -10 | -26 | 31* | 0 | .
COc1ccc(COc2ccsc2C(=O)Nc2ccc(Cl)c(Cl)c2)cc1 | 8 | -49 | -22 | 14* | 2
O=C(CSc1nc(-c2ccccc2)cs1)Nc1ccccc1[N+](=O)[O-] | 5 | -31 | 4 | 13* | 3
C#CCNC(=O)C1=C[C@@H](c2coc3ccccc3c2=O)C[C@@H](OCc2ccc(CO)cc2)O1 | -19 | . | . | 1 | .
Nc1c(C(=O)c2ccco2)oc2ccccc12 | 22 | . | . | 1 | .
O=C(CSc1ncnc2c1oc1ccccc12)NCc1ccc(F)cc1 | 9 | 29 | -3 | 2 | .
CCc1sc(C(=O)Nc2ccccc2N2CCOCC2)cc1C | 28 | . | . | 1 | .
CC(=O)OCCCNc1cc(Sc2ccc(Cl)cc2)c2nonc2c1[N+](=O)[O-] | -14 | -32 | 12 | 12* | 2
Cc1cccc(N2CCN(C(=O)Cc3ccc(-n4c(=O)[nH]c5ccsc5c4=O)cc3)CC2C)c1 (centres undefined) | 2 | -7 | 2 | 1 | .
CC(=O)c1cc(C(=O)c2ccccc2)sc1Nc1ccccc1 | 8 | -27 | 0 | 12* | 3
O=C(CNS(=O)(=O)c1ccccc1)OCC(=O)c1ccc(OC(=O)c2ccccc2)cc1 | -11 | 3 | -3 | 4 | .
COc1ccc(C(=O)Nc2cc(OCc3ccccc3)c(Cl)cc2Cl)cc1 | 12 | -25 | -1 | 15* | 2
CCOC(=O)C1=C(c2ccccc2)N=C2SCC(=O)N2C1c1ccc(OC)c(OC)c1 (centres undefined) | -9 | -33 | -8 | 2 | .
Cc1cc(C)c(OC2(c3ccccc3)OC(=O)c3ccccc32)c(C)c1 (centres undefined) | 79* | -40 | -3 | 12* | 3
Cc1cc(NC(=O)CSc2nc3ccsc3c(=O)n2Cc2ccccn2)n[nH]1 | 7 | -40 | -17 | 20* | 1
CCOc1cccc(-c2csc(C3COc4ccccc4O3)n2)c1 (centres undefined) | 3 | -32 | 5 | 15* | 3
CCOC(=O)C1(CC2CCCCO2)CCN(S(=O)(=O)c2cc(C)cs2)CC1 (centres undefined) | -6 | . | . | 0 | .
O=S(=O)(/N=C(/Nc1ccccc1)C(F)(F)F)c1ccccc1 | -9 | -3 | 7 | 1 | .
O=C(NCCSCc1ccccc1)c1ccc(C2SCC(=O)N2Cc2ccccc2)cc1 (centres undefined) | 24 | -25 | -9 | 12* | 3
COc1ccc(-c2ccc(-c3noc(C4CCCCC4)n3)c(OC)n2)cc1 | -13 | -33 | -13 | 16* | 5
CCOc1nc(-c2ccccc2)ccc1-c1noc(COc2ccccc2)n1 | 0 | -35 | -17 | 17* | 5
Cn1cc(Cl)c(C(=O)N2CCN(c3ncccn3)CC2)n1 | -13 | -39 | 0 | 1 | .
SMILES | WT yeast gro inh | Yeast growth inh | Yeast lifespan up | RAM network inh | RAM efflux-def
O=C(CN(Cc1cccs1)S(=O)(=O)c1ccc(S(=O)(=O)NC2CCCCC2)cc1)Nc1ccccc1 | 3 | -37 | 3 | 14* | 1
COc1cc(NC(=O)c2ccc3c(c2)OCCO3)ccc1NC(=O)c1cccs1 | 1 | . | . | 2 | .
O=C(NN=C1CCN(Cc2ccccc2)CC1)C(O)c1ccccc1 (centres undefined) | -6 | -42 | 2 | 1 | .
CSc1ccc(Cl)c(C(=O)OCC(=O)Nc2ccccc2OC(F)F)c1 | 9 | -30 | 3 | 16* | 3
O=C(O)/C=C/c1cn(Cc2ccccc2)nc1-c1ccccc1 | -8 | -43 | -14 | -1 | .
CC(c1ccco1)N(C(=O)c1ccccc1NS(=O)(=O)c1ccc(Cl)cc1)c1ccccn1 (centres undefined) | 28 | -29 | 22 | 1 | .
COC(=O)[C@H](C)NC(=O)Nc1ccc(OC)cc1OC | 0 | -64 | -8 | -1 | .
CN1CCN(C2=Cc3ccccc3Sc3cc(F)ccc32)CC1 | 94* | 6 | . | 2 | .
CC(C)=CCC/C(C)=C/Cc1c(O)ccc(C(=O)/C=C/c2ccc(O)cc2)c1O | 95* | -44 | -5 | 15* | 5
CC(C)CC1=NN2C(=N)/C(=C\c3coc4ccccc4c3=O)C(=O)N=C2S1 | 15 | . | . | 14* | 2
Cc1csc(-c2cnn(-c3ccccc3)c2NC(=O)c2ccc(C(F)(F)F)cc2)n1 | 57 | -72 | -4 | 0 | .
COc1ccc(-c2ccc(-c3noc(-c4cccc(OC)c4)n3)c(OC)n2)cc1 | -4 | -23 | -17 | 15* | 3
O=C(CSc1nc2[nH]ncc2c(=O)[nH]1)NCc1ccc(F)cc1 | -7 | -38 | 4 | 2 | .
CCOC(=O)c1ccc(NC(=O)Nc2ccc3c4c(cccc24)C(=O)N3CC)cc1 | -13 | -31 | 3 | 18* | 4
Fc1ccccc1CSCc1nc2ccccc2[nH]1 | 16 | . | . | 2 | .
CN(C)c1ccc(/C=C2\SC(=S)N(Nc3ncc(C(F)(F)F)cc3Cl)C2=O)cc1 | 5 | -75 | -1 | 8 | .
OCCn1c(Cl)nc2ccccc21 | -5 | -37 | . | 0 | .
CCOC(=O)CCCSc1nc(-c2ccc3c(c2)OCO3)cc(C(F)(F)F)c1C#N | -1 | -45 | 5 | 14* | 2
CCCN(CC1CC1)C(=O)COC(=O)c1ccc(CNS(=O)(=O)c2ccc(F)c(Cl)c2)cc1 | -4 | -11 | 3 | 12* | 1
O=S(=O)(Nc1ccc(-c2csc(-c3ccccc3)n2)cc1)c1ccccc1 | 91* | -47 | 9 | 13* | 1
CCc1ccc(N/C(SCc2cccc(F)c2)=C(/C#N)C(=O)NCc2ccco2)cc1 | 21 | -20 | 7 | 16* | 5
CCOc1cc(CNc2ccc(CNc3ncn[nH]3)cc2)ccc1OCc1ccccc1 | -4 | -11 | -5 | 12* | 7
Clc1cccc(-c2cc3nc4c(c(N5CCOCC5)n3n2)CCCC4)c1 | 85* | -25 | -10 | -1 | .
CCOC(=O)CSc1nc(=O)n2cccc(C)c2n1 | -2 | . | . | 2 | .
c1ccc2cc(Sc3ncnc4c3oc3ccccc34)ccc2c1 | 17 | -29 | -18 | 13* | 4
COc1ccc(-c2cc(N)n(S(=O)(=O)c3ccc(F)cc3)n2)cc1OC | 1 | -58 | -8 | 6 | .
N#Cc1c(SCc2ccccc2)nc(N2CCOCC2)c2c1CCCC2 | 29 | -17 | -1 | 15* | 4
N#Cc1ccc(CSc2nnc(-c3c[nH]c4ccccc34)n2-c2ccccc2)cc1 | -11 | . | . | 12* | 2
CCOc1ccc(N(C)S(=O)(=O)c2ccc3[nH]cc(C(=O)NCCOC)c(=O)c3c2)cc1 | 6 | . | . | 14* | 11
O=C(CC1(O)C(=O)Nc2ccc(Br)cc21)c1ccc2c(c1)OCO2 (centres undefined) | 27 | 0 | -5 | 3 | .
